Assay results: ChEMBL document CHEMBL1255304, “In vitro phenotypic susceptibility of human immunodeficiency virus type 2 clinical isolates to protease inhibitors” (Antimicrob Agents Chemother, 2008)

Columns and labels:
[1] = tested on: Human immunodeficiency virus 2; assay: Antiviral activity against HIV 2 subtype H expressing 10I-40P-41Y-60H-63N-70T-73G-89L-92E protease gene sequence from HIV2 infected patient plasma and PBMC obtained before compound treatment measured after 13 months; assay type: functional, organism-based; settings: Human immunodeficiency virus 2, subtype H
Procedure, shortened: (§1)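 Virus isolated by PBMC coculture from patient samples taken before (T0) or during (T1, T2) protease inhibitor exposure, with protease genes sequenced from plasma and PBMC isolates. Susceptibility was tested in the ANRS PBMC assay, and the 50% inhibitory concentration (IC50) was reported.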

[2] = tested on: Human immunodeficiency virus 2; assay: Antiviral activity against HIV 2 subtype A clinical isolate expressing 10I-40D-43I-70K-82F-84V-85L-89V-90M-91T/L-98N/K protease gene sequence from HIV2 infected patient plasma and PBMC obtained at T1 during compound treatment measured after 13 months; assay type: functional, organism-based; settings: Human immunodeficiency virus 2, subtype A; procedure, shortened: as §1
[3] = tested on: Human immunodeficiency virus type 1 (BRU ISOLATE); assay: (§2) Antiviral activity against Human immunodeficiency virus type 1 (BRU ISOLATE) after […]; assay type: functional
[4] = as §2; assay type: functional; settings: Human immunodeficiency virus 1
[5] = tested on: Human immunodeficiency virus 2; assay: Antiviral activity against HIV 2 subtype A clinical isolate expressing 14H-17D-43T-68N/D protease gene sequence from HIV2 infected patient plasma and PBMC obtained before compound treatment measured after 13 months; assay type: functional, organism-based; settings: Human immunodeficiency virus 2, subtype A; procedure, shortened: as §1
[6] = tested on: Human immunodeficiency virus 2; assay: Antiviral activity against HIV 2 subtype A clinical isolate expressing 54M-65E-71I-74N-90M protease gene sequence from HIV2 infected patient plasma and PBMC obtained at T1 during compound treatment measured after 13 months; assay type: functional, organism-based; settings: Human immunodeficiency virus 2, subtype A; procedure, shortened: as §1
[7] = tested on: Human immunodeficiency virus 2; assay: Antiviral activity against HIV 2 subtype A clinical isolate expressing 14H-60K/N-65E protease gene sequence from HIV2 infected patient plasma and PBMC obtained before compound treatment measured after 13 months; assay type: functional, organism-based; settings: Human immunodeficiency virus 2, subtype A; procedure, shortened: as §1
[8] = tested on: Human immunodeficiency virus 2; assay: Antiviral activity against HIV 2 subtype B clinical isolate expressing 12Q-14R-17G/D-19P-61N-62I-92A protease gene sequence from HIV2 infected patient plasma and PBMC obtained before compound treatment measured after 13 months; assay type: functional, organism-based; settings: Human immunodeficiency virus 2, subtype B\r\n; procedure, shortened: as §1
[9] = tested on: Human immunodeficiency virus 2; assay: Antiviral activity against HIV 2 subtype B clinical isolate expressing 12T-14Y-19P-40N-41D-61N-62I-96S-99L protease gene sequence from HIV2 infected patient plasma and PBMC obtained before compound treatment measured after 13 months; assay type: functional, organism-based; settings: Human immunodeficiency virus 2, subtype B\r\n; procedure, shortened: as §1
[10] = tested on: Human immunodeficiency virus 2; assay: Antiviral activity against HIV 2 subtype B clinical isolate expressing 14Y-19P-61N-64V-71I-90M-95I protease gene sequence from HIV2 infected patient plasma and PBMC obtained at T2 during compound treatment measured after 3 months; assay type: functional, organism-based; settings: Human immunodeficiency virus 2, subtype B\r\n; procedure, shortened: as §1
[11] = tested on: Human immunodeficiency virus 2; assay: Antiviral activity against Human immunodeficiency virus type 2 (ISOLATE ROD) after 13 months; assay type: functional, organism-based; settings: Human immunodeficiency virus 2, ISOLATE ROD
Procedure, shortened: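 Reference strain ROD was tested in the ANRS PBMC assay alongside the clinical isolates, and the 50% inhibitory concentration (IC50) was reported.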

[12] = tested on: Human immunodeficiency virus 2; assay: Antiviral activity against HIV 2 subtype A clinical isolate expressing 10I-17D-40D-43I-45K/R-46V-54M-64I/V-69K/R-71V/I-90M protease gene sequence from HIV2 infected patient plasma and PBMC obtained at T1 during compound treatment measured after 13 months; assay type: functional, organism-based; settings: Human immunodeficiency virus 2, subtype A; procedure, shortened: as §1
[13] = tested on: Human immunodeficiency virus 2; assay: Antiviral activity against HIV 2 subtype B clinical isolate expressing 14Y-19P-33I-61N-71I-75M-84V-90M protease gene sequence from HIV2 infected patient plasma and PBMC obtained at T1 during compound treatment measured after 13 months; assay type: functional, organism-based; settings: Human immunodeficiency virus 2, subtype B\r\n; procedure, shortened: as §1
[14] = tested on: Human immunodeficiency virus 2; assay: Antiviral activity against HIV 2 subtype H expressing 10I-34E-40P-41Y-60H-63N-70T-73G-82F-89L-92E protease gene sequence from HIV2 infected patient plasma and PBMC obtained at T1 during compound treatment measured after 13 months; assay type: functional, organism-based; settings: Human immunodeficiency virus 2, subtype H; procedure, shortened: as §1
[15] = tested on: Human immunodeficiency virus 2; assay: Antiviral activity against HIV 2 subtype A clinical isolate expressing 5L/F-14Y/H-17G/D-43T-54I/M-62V/A-70R/K-71I protease gene sequence from HIV2 infected patient plasma and PBMC obtained at T1 during compound treatment measured after 13 months; assay type: functional, organism-based; settings: Human immunodeficiency virus 2, subtype A; procedure, shortened: as §1
[16] = tested on: Human immunodeficiency virus 2; assay: Antiviral activity against HIV 2 subtype B clinical isolate expressing 14Y-61N-99L protease gene sequence from HIV2 infected patient plasma and PBMC obtained before compound treatment measured after 13 months; assay type: functional, organism-based; settings: Human immunodeficiency virus 2, subtype B\r\n; procedure, shortened: as §1
[17] = tested on: Human immunodeficiency virus 2; assay: Antiviral activity against HIV 2 subtype A clinical isolate expressing 10I-17D-40D-43I-46V-66V/A-70R/K protease gene sequence from HIV2 infected patient plasma and PBMC obtained before compound treatment measured after 13 months; assay type: functional, organism-based; settings: Human immunodeficiency virus 2, subtype A; procedure, shortened: as §1
[18] = tested on: Human immunodeficiency virus 2; assay: Antiviral activity against HIV 2 subtype A clinical isolate expressing 14H-40D-70K-72R/K-91T/S protease gene sequence from HIV2 infected patient plasma and PBMC obtained before compound treatment measured after 13 months; assay type: functional, organism-based; settings: Human immunodeficiency virus 2, subtype A; procedure, shortened: as §1
[19] = tested on: Human immunodeficiency virus 2; assay: Antiviral activity against HIV 2 subtype A clinical isolate expressing 10V/I-40D-43I-56V-70K-82F-84V-89V-90M protease gene sequence from HIV2 infected patient plasma and PBMC obtained at T2 during compound treatment measured after 3 months; assay type: functional, organism-based; settings: Human immunodeficiency virus 2, subtype A; procedure, shortened: as §1

**Q.** Which IC50 [1] does the source give for `CC(C)CN(C[C@@H](O)[C@H](Cc1ccccc1)NC(=O)O[C@H]1CCOC1)S(=O)(=O)c1ccc(N)cc1` [AMPRENAVIR] here?
**A.** 0.9 µM

**Q.** And the IC90 [1]?
**A.** 2.7 µM

**Q.** What about the IC50 [2] of the same molecule?
**A.** 12 µM

**Q.** What about the IC90 [2] of the same molecule?
**A.** 96 µM

**Q.** What about the IC90 [3] of the same molecule?
**A.** 0.2 µM

**Q.** What about the IC50 [4] of the same molecule?
**A.** 0.02 µM

**Q.** And the IC50 [5]?
**A.** 0.6 µM

**Q.** And the IC90 [5]?
**A.** 3.8 µM

**Q.** What about the IC50 [6] of the same molecule?
**A.** 4 µM

**Q.** What about the IC90 [6] of the same molecule?
**A.** 60 µM

**Q.** And the IC50 [7]?
**A.** 0.9 µM

**Q.** What about the IC90 [7] of the same molecule?
**A.** 6.8 µM

**Q.** And the IC50 [8]?
**A.** 0.4 µM

**Q.** And the IC90 [8]?
**A.** 2.8 µM

**Q.** What about the IC50 [9] of the same molecule?
**A.** 0.4 µM

**Q.** What about the IC90 [9] of the same molecule?
**A.** 2.4 µM

**Q.** What about the IC50 [10] of the same molecule?
**A.** 17 µM

**Q.** What about the IC90 [10] of the same molecule?
**A.** 140 µM

**Q.** What about the IC50 [11] of the same molecule?
**A.** 0.6 µM

**Q.** What about the IC90 [11] of the same molecule?
**A.** 4.6 µM

**Q.** And the IC50 [12]?
**A.** 9.5 µM

**Q.** What about the IC90 [12] of the same molecule?
**A.** 31 µM

**Q.** And the IC50 [13]?
**A.** 14 µM

**Q.** And the IC90 [13]?
**A.** 110 µM

**Q.** And the IC50 [14]?
**A.** 10 µM

**Q.** What about the IC90 [14] of the same molecule?
**A.** 82 µM

**Q.** What about the IC50 [15] of the same molecule?
**A.** 4.4 µM

**Q.** What about the IC90 [15] of the same molecule?
**A.** 13 µM

**Q.** What about the IC50 [16] of the same molecule?
**A.** 0.6 µM

**Q.** And the IC90 [16]?
**A.** 4.6 µM

**Q.** And the IC50 [17]?
**A.** 0.4 µM

**Q.** And the IC90 [17]?
**A.** 3.5 µM

**Q.** What about the IC50 [18] of the same molecule?
**A.** 0.3 µM

**Q.** What about the IC90 [18] of the same molecule?
**A.** 1.6 µM

**Q.** And the IC50 [19]?
**A.** 12 µM

**Q.** And the IC90 [19]?
**A.** 95 µM
